In PubChem BioAssay:
Active and inactive are the calls of the source.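 Rule for the calls, unless noted: active = fluorescence slope higher than the sample average by over 3 SD (cut at about -0.22 in these data, passing the limit was not always enough); inactive = the rest.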

How the values were obtained:
[1] = inhibitors of TNFa-induced NFkB p65 translocation, primary screen, imaging, HUVEC, MLSMR starter and 10KST1 sets (AID 438;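 active = inhibition above 20% together with a positive visual image hit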;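 note: compound added about 3h40 before a 20 min TNFalpha stimulation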;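 for inhibition: signal is the nuclear over cytoplasmic p65 intensity ratio per well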); conditions: HUVEC TNFa-induced p65 nuclear translocation; cell count: measured here: nuclei count (cytotoxicity indicator), at 2.08 µM; inhibition: at 2 µM, stronger effect = higher value, 0% TNFa-plus-vehicle, 100% no-TNFa wells
[2] = reduction of polyQ htt aggregates in cells – imaging, exon1htt(103Q)mCFP cells, high-content imaging, primary screen (AID 483;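 active = visual image review flags a hit and inhibition of aggregation exceeds 20%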;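 note: compound exposure lasted 3 days before fixation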;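 for nuclei count: percent of the per-plate median nuclei count of sample wells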); conditions: exon1htt(103Q)mCFP cell line, aggregate imaging, at 2 µM; inhibition of aggregation: stronger effect = higher value; nuclei count: measured here: cell count, toxicity
[3] = endothelial E-selectin expression blockers – imaging, HUVEC, immunofluorescence, MLSMR starter and 10KST1 sets, primary screen (AID 487;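 active = visually confirmed hit in the image check and inhibition above 20%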;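 for inhibition: signal is fraction of cell area covered by stained E-selectin grains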;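 for nuclei count: 100% = median nuclei count of all wells on the same plate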); conditions: HUVEC TNFalpha-induced E-selectin immunofluorescence imaging, at 2 µM; inhibition: stronger effect = higher value; nuclei count: measured here: cell number, toxicity
[4] = target: Voltage-gated potassium channel subunit beta-2 (Rattus norvegicus) (UniProt P62483); test: inhibitors of rat Kvbeta2 reductase activity – biochemical, NADPH fluorescence, primary screen (AID 622); conditions: recombinant KvBeta, 4-cyanobenzaldehyde reduction, at 10 µM, stronger effect = higher value;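 note: slope of raw intensity against log time taken from 70 to 1610 s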
[5] = target: Voltage-gated potassium channel subunit beta-2 (Rattus norvegicus) (UniProt P62483); test: enhancers of rat Kvbeta2 NADPH turnover – biochemical, NADPH fluorescence, primary screen (AID 623;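 active = NADPH fluorescence slope more negative than the mean of all samples by about 3 SD, 99.7% confidence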;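 note: fluorescence intensity change per second fitted from 20 to 320 s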); conditions: Recombinant KvBeta, NADPH fluorescence decrease slope, 10 min; at 10 µM; stronger effect = lower value
[6] = target: Alpha-2C adrenergic receptor (Homo sapiens) (UniProt P18825); test: compounds altering alpha2C-coupled GIRK flux – cell-based, HEK293 alpha2C/GIRK1/2, thallium flux, primary screen (AID 624;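 active = fluorescence slope after compound addition differing from the mean of all screened samples at 99.7% confidence, in either direction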;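 note: slope of fluorescence ratio to pre-addition baseline per second over 15 to 24 s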); conditions: thallium flux BTC fluorescence, at 10 µM, actives lie on both sides
[7] = inhibitors of larval lipid processing in zebrafish, primary screen, whole organism, PED6 fluorescence, gall bladder and intestine (AID 686;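 active = a full or partial loss of lipid-probe fluorescence in the fish gall bladder, intestine or both, judged by eye; inactive = no fluorescence loss, or compound toxic to the fish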;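 note: larvae 5 to 7 days old with five fish per well; signal comes from phospholipase A2 cleavage of quenched PED6 carried via bile; overnight exposure to compound and PED6 before scoring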); conditions: Zebrafish larvae PED6 lipid processing, fluorescence scoring; screened at 20 µM (by protocol)
Method in brief: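 Also added: quenched phospholipase substrate PED6, 100 nM final, ingested by larvae; System: zebrafish larvae, 5-7 d; Quantity: 5 larvae per well; Compound: 20 µM single dose; Schedule: overnight compound and PED6 incubation; Read-out: visual per-well fluorescence inhibition score; Measured by: By-eye fluorescence microscopy; Medium: E3.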

[8] = blockers of RIG-like receptor reporter activation – cell-based, Sendai virus stimulus, luciferase, 10K MLSCN set, TLR/RLR signaling modifier project, primary screen (AID 602276;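 active = inhibition at or above 50% at 10 µM; inactive = inhibition below 50%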;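 note: firefly luciferase from ISG56 promoter only with Renilla not read in this screen; 0% = Sendai virus plus DMSO and 100% = medium plus DMSO without virus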); conditions: HEK293 RL24 IRF3 luciferase reporter, at 10 µM, stronger effect = higher value
[9] = TLR3 IRF3 reporter activation blockers – cell-based, poly I:C stimulus, luciferase, 10K MLSCN set, primary screen (AID 602277;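 active = inhibition of the reporter signal at or above 50%; inactive = inhibition below 50%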); conditions: HEK293-TLR3 RL24 IRF3 luciferase reporter, at 10 µM, stronger effect = higher value

Sequence of Alpha-2C adrenergic receptor (Homo sapiens) (P18825 whole entry, looked up): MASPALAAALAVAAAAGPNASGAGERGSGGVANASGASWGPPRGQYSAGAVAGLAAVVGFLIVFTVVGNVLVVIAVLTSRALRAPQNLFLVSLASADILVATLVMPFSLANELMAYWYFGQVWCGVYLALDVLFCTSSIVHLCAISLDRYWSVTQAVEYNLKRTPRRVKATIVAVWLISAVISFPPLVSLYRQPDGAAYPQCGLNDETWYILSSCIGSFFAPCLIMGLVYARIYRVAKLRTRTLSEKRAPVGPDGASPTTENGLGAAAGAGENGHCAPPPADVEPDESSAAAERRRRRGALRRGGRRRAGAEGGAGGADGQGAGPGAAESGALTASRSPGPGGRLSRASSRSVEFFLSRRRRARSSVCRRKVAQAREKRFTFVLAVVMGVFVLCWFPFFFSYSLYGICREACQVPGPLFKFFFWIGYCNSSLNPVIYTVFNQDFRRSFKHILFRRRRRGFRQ
Sequence of Voltage-gated potassium channel subunit beta-2 (Rattus norvegicus) (P62483 whole entry, looked up): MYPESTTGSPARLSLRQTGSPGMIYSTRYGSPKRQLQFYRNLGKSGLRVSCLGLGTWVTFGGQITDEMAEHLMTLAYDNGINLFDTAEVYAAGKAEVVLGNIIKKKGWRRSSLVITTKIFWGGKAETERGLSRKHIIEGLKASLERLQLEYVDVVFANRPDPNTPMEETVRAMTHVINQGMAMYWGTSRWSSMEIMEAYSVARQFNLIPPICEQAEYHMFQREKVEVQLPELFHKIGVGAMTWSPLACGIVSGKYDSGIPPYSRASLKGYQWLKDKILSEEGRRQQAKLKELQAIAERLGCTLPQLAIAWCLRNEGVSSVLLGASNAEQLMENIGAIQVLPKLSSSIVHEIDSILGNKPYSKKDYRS

| Compound | cell count [1] | inhibition [1] | inhibition of aggregation [2] | nuclei count [2] [%] | inhibition [3] | nuclei count [3] [%] | fluorescence slope [4] | NADPH fluorescence slope [5] | slope [6] | outcome [7] | inhibition [8] | inhibition [9] |
| --- | --- | --- | --- | --- | --- | --- | --- | --- | --- | --- | --- | --- |
| COCCn1c(C)cc(C(=O)COC(=O)c2ccc(N3CCCC3=O)cc2)c1C | 527 | -16.9% (inactive) | 12.8% (inactive) | 97.9 | 26.9% (inactive) | 103 | -0.329 (inactive) | -7.1e-05 (inactive) | 0.00515 (inactive) | inactive | 14.7% (inactive) | 26.1% (inactive) |
| COc1ccc(CC(=O)Nc2cc(Cl)ccc2O)cc1 | 605 | -9.3% (inactive) | 12% (inactive) | 99.8 | -72% (inactive) | 108 | -0.409 (inactive) | -1.5e-05 (inactive) | 0.00576 (inactive) | inactive | -8.56% (inactive) | -1.02% (inactive) |
| O=C(Nc1ccc2c(c1)OCO2)N1CCN(c2ncccn2)CC1 | 342 | 10.3% (inactive) | -5.6% (inactive) | 107 | -38.9% (inactive) | 118 | -0.421 (inactive) | -3.9e-06 (inactive) | 0.00535 (inactive) | inactive | -23.4% (inactive) | -41.5% (inactive) |
| COc1ccccc1C(=O)NCC(=O)Nc1ccccc1 | 258 | -2.3% (inactive) | 14.2% (inactive) | 94.4 | 59% (inactive) | 27.8 | -0.451 (inactive) | -4.6e-05 (inactive) | 0.00528 (inactive) | inactive | 6.26% (inactive) | 8.93% (inactive) |
| O=C(NCCCN1CCCC1=O)c1cccnc1 | 364 | 2.5% (inactive) | -3.8% (inactive) | 108 | 35.2% (inactive) | 100 | -0.432 (inactive) | -4.3e-06 (inactive) | 0.00372 (inactive) | inactive | -11.4% (inactive) | -7.12% (inactive) |
| Cc1nc2ccc(F)cc2cc1C(=O)NCC1CCCO1 (centres undefined) | 421 | -8.7% (inactive) | 7.6% (inactive) | 96.4 | -34.7% (inactive) | 115 | -0.432 (inactive) | -4.9e-05 (inactive) | 0.00492 (inactive) | inactive | 17.3% (inactive) | 27.4% (inactive) |
| CCC(=O)N(Cc1ccco1)c1nc(-c2cc(OC)ccc2OC)cs1 | 643 | -8% (inactive) | 18.8% (inactive) | 100 | -11.7% (inactive) | 101 | -0.397 (inactive) | -4.8e-05 (inactive) | 0.00497 (inactive) | inactive | 8.75% (inactive) | 7.6% (inactive) |
| O=C(CN1CCC(n2nnc3ccccc32)CC1)Nc1ccc2c(c1)CCC2 | 643 | -9.3% (inactive) | 4.8% (inactive) | 96.4 | -27% (inactive) | 107 | -0.42 (inactive) | -4.8e-05 (inactive) | 0.00413 (inactive) | inactive | 16% (inactive) | 19% (inactive) |
| Cc1cc(C(=O)Nc2c(C)n(C)n(-c3ccccc3)c2=O)c(C)o1 | 330 | -1.4% (inactive) | 5.3% (inactive) | 101 | 2% (inactive) | 100 | -0.412 (inactive) | -7.3e-05 (inactive) | 0.00524 (inactive) | inactive | 17% (inactive) | 14.7% (inactive) |
| O=C1c2ccccc2C(=O)N1c1cccc(-c2nc3ccccc3o2)c1 | 464 | 7.6% (inactive) | 4% (inactive) | 104 | -175% (inactive) | 130 | -0.384 (inactive) | -5.2e-05 (inactive) | 0.00482 (inactive) | inactive | 2.66% (inactive) | 4.23% (inactive) |
| CSc1nnc(-c2ccccc2)n1C | 645 | -13.1% (inactive) | -35.1% (inactive) | 111 | -16.6% (inactive) | 108 | -0.398 (inactive) | -6.9e-06 (inactive) | 0.00519 (inactive) | inactive | 16.8% (inactive) | 17.4% (inactive) |
| Cc1ccc(-n2c(C)cc3c2CCCC3=O)cc1 | 313 | 2.4% (inactive) | -9.3% (inactive) | 88.9 | -29.8% (inactive) | 118 | -0.366 (inactive) | -7.7e-05 (inactive) | 0.00516 (inactive) | inactive | 5.45% (inactive) | 8.48% (inactive) |
| CC(=O)N1CN(C2CCCC2)Cc2c1sc1c2CCCC1 | 793 | -14% (inactive) | 11.7% (inactive) | 99.2 | 26.2% (inactive) | 90.6 | -0.433 (inactive) | -1.9e-07 (inactive) | 0.00682 (inactive) | inactive | 5.21% (inactive) | 20% (inactive) |
| CC(=O)Nc1ccc(NC(=O)Cn2cnc3c(cnn3C(C)(C)C)c2=O)cc1 | 586 | -3.3% (inactive) | 8.4% (inactive) | 104 | 0.5% (inactive) | 111 | -0.37 (inactive) | -4e-05 (inactive) | 0.00604 (inactive) | inactive | 2.03% (inactive) | 2.5% (inactive) |
| COc1cc2c(cc1NC(=O)CSc1nnc(Cc3cccs3)n1C)oc1ccccc12 | 368 | 4.7% (inactive) | 9.3% (inactive) | 104 | -30.5% (inactive) | 112 | -0.45 (inactive) | -0.000107 (inactive) | 0.00401 (inactive) | inactive | 13.9% (inactive) | 5.76% (inactive) |
| O=C(NC1CCCCC1NC(=O)c1ccco1)c1ccco1 (centres undefined) | 726 | 10.2% (inactive) | -7.6% (inactive) | 108 | 65.3% (inactive) | 112 | -0.384 (inactive) | -1.6e-05 (inactive) | 0.00439 (inactive) | inactive | -10.8% (inactive) | -8.21% (inactive) |
| Cc1sc2ncnc(Oc3ccc(-n4ccnc4)cc3)c2c1C | 377 | -13.2% (inactive) | -1% (inactive) | 109 | -56.2% (inactive) | 140 | -0.382 (inactive) | 7e-06 (inactive) | 0.00491 (inactive) | inactive | -6.33% (inactive) | -14.4% (inactive) |
| O=C(Cn1[nH]c(=O)c2ccccc2c1=O)OCC(=O)N1CCCc2ccccc21 | 335 | 4.2% (inactive) | -9% (inactive) | 98.2 | -37% (inactive) | 117 | -0.389 (inactive) | -6e-05 (inactive) | 0.00579 (inactive) | inactive | 8.5% (inactive) | 10.3% (inactive) |
| CC1(C)CC(=O)C2=C(C1)Nc1ccccc1N=C2 | 759 | -6.9% (inactive) | 11.9% (inactive) | 104 | 40.8% (inactive) | 94.5 | -0.483 (inactive) | -5.6e-05 (inactive) | 0.00436 (inactive) | inactive | -4.26% (inactive) | -38.2% (inactive) |
| CCOC(=O)c1ccc(CNC(=O)C(Cc2c[nH]c3ccccc23)NC(C)=O)o1 (centres undefined) | 444 | -0.3% (inactive) | -11.1% (inactive) | 122 | -52.8% (inactive) | 167 | -0.369 (inactive) | -4.9e-06 (inactive) | 0.00652 (inactive) | inactive | 17% (inactive) | 29.3% (inactive) |
| Cn1c(=O)c2c(nc(N3CCN(c4ccccc4)CC3)n2CCCc2ccccc2)n(C)c1=O | 702 | 1.4% (inactive) | -15.2% (inactive) | 99.1 | 20.4% (inactive) | 96.5 | -0.339 (inactive) | -3.2e-05 (inactive) | 0.00552 (inactive) | inactive | 10.7% (inactive) | -10.5% (inactive) |
| COc1cc(CO)cc(-c2cc(CO)cc(OC)c2OC)c1OC | 547 | 3.5% (inactive) | 19.5% (inactive) | 76.2 | 49.8% (inactive) | 60.6 | -0.367 (inactive) | -5.9e-05 (inactive) | 0.00523 (inactive) | inactive | 11.3% (inactive) | 15.6% (inactive) |
| c1cncc(C2Nc3ccccc3-c3nc4ccccc4n32)c1 (centres undefined) | 428 | 21.8% (active) | 2.7% (inactive) | 93.3 | -151% (inactive) | 116 | -0.37 (inactive) | -5.6e-05 (inactive) | 0.00507 (inactive) | inactive | -7% (inactive) | -38.6% (inactive) |
| Cc1ccc(S(=O)(=O)N2CCCN(S(=O)(=O)C3CCS(=O)(=O)C3)CC2)cc1 (centres undefined) | 455 | 2.4% (inactive) | -22.7% (inactive) | 111 | -102% (inactive) | 129 | -0.366 (inactive) | -4.2e-05 (inactive) | 0.00596 (inactive) | inactive | 12.7% (inactive) | 14% (inactive) |
| COc1ccccc1-n1nnnc1SCc1cc2c(cc1Br)OCO2 | 319 | -4.5% (inactive) | -1.1% (inactive) | 90.3 | -168% (inactive) | 130 | -0.437 (inactive) | -4.6e-05 (inactive) | 0.00645 (inactive) | inactive | 19.6% (inactive) | 22.9% (inactive) |
| Cc1ccc2[nH]c3c(c2c1)CN(C(=O)CN1CCN(c2cccc(C)c2C)CC1)CC3 | 392 | 6.2% (inactive) | 22.7% (inactive) | 75.3 | -86.9% (inactive) | 111 | -0.306 (inactive) | -2.6e-05 (inactive) | 0.00467 (inactive) | inactive | 22.6% (inactive) | 24.6% (inactive) |
| COc1ccccc1C(=O)NCC(c1cccnc1)N(C)C (centres undefined) | 776 | -2.2% (inactive) | -39.1% (inactive) | 112 | 1.4% (inactive) | 122 | -0.422 (inactive) | -5.3e-05 (inactive) | 0.00557 (inactive) | inactive | 10.3% (inactive) | 4.98% (inactive) |
